Laboratory results: PMC11062580 (Science Advances, 2024)

Key:
tau aggregation = details: phase 2 (curcumin) and phase 3 (methylene blue/LMTX) trials; cited from earlier work
tau K18^+ fibrils [1] = test: TEM of tau K18+ aggregation with inhibitor; format: biochemical; details: 20 μM tau K18+, 48 h; 5-100 μM peptide or MNPs-DP 0.005-0.04 mg/ml
Outline: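 Recombinant tau K18+ (20 µM final, PBS pH 7.4) was aggregated with 40 µM ThT, 15 µM heparin and 1 mM DTT at 37°C with 700 rpm double orbital shaking. Test peptide was at 5–100 µM; nanoparticles at 0.005–0.04 mg/ml. For TEM, 6 µl sample went on glow-discharged carbon grids for 5 min, then 2% uranyl acetate for 2 min.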

tau K18^+ fibrils [2] = test: ThT fragmentation assay of preformed tau K18+ fibrils; format: biochemical
tau K18^+ fibrils [3] = test: TEM of preformed tau K18+ fibrils after treatment; format: biochemical; details: 7-DP 2.5-100 μM or MNPs-DP 0.005-0.02 mg/ml, 24 hours
tau K18^+ fibrils [4] = test: Dot blot with anti-amyloid OC antibody; format: biochemical; details: 7-DP 2.5-100 μM or MNPs-DP 0.005-0.02 mg/ml, 24 h
AD tau fibrils = test: TEM of AD-extracted tau fibrils after treatment; format: biochemical; details: 0.02 mg/ml (86 μM 7-DP for MNPs-DP), 48 hours, 37°C; n = 10 images
C57BL/6J mice brain = test: BBB penetration, Fe in brain by ICP-MS; format: in vivo, mouse; details: 10 mg/kg tail vein with intranasal mannitol; 2 hours; n = 3 per group
Outline: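 Wild-type C57BL/6J mice aged 2 months received 20 μl of 2% mannitol intranasally, then test nanoparticles at 10 mg/kg by tail vein; controls received PBS. Mice were euthanized after 2 h and perfused. Half-brains were dried at 105°C, digested in concentrated HNO3/HCl at 80°C for 2 h and diluted. Fe was quantified by ICP-MS.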

Body weight of PS19 mice = format: in vivo, mouse; details: 10 mg/kg i.v. weekly for 10 weeks, with intranasal mannitol; n = 13 per group
PS19 mice [5] = test: Barnes maze test; format: in vivo, mouse; details: 10 mg/kg i.v. weekly for 10 weeks
Outline: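 Mice were seeded with K18+ fibrils (2-month males, 6-month females) and given weekly tail-vein 10 mg/kg for 10 weeks plus intranasal mannitol; PBS vehicle; C57BL/6J controls. Maze had 20 holes with an escape box. Acquisition was 10 trials (2/day, 15-min interval, 2 min each). Probe came 1 day later: tunnel replaced, 90 s, with primary latency and target-hole entries. Testing was blinded and randomized.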

PS19 mice [6] = test: Novel object recognition test; format: in vivo, mouse; details: 10 mg/kg i.v. weekly for 10 weeks, n = 13
Outline: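 PS19 mice seeded with K18+ fibrils, then weekly i.v. 10 mg/kg for 10 weeks with intranasal mannitol; PBS vehicle. Arena habituation was 10 min, 24 h before testing. Acquisition: two identical objects, 10 min. After 90 min in the home cage, retention: one familiar and one novel object, 10 min. Exploration was nose, mouth or forepaw contact. DR = TC/(TR + TC); […].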

PS19 mice [7] = test: Serum AST as index of hepatic toxicity; format: in vivo, mouse; details: 10 mg/kg i.v. weekly for 10 weeks; n = 13; ELISA
PS19 mice [8] = test: H&E histology of major organs; format: in vivo, mouse; details: 10 mg/kg i.v. weekly for 10 weeks
Outline: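 Seeded PS19 mice were treated weekly i.v. at 10 mg/kg for 10 weeks with intranasal mannitol. Heart, liver, spleen, lung and kidney (n = 3) were fixed in 4% buffered formalin at 4°C overnight and embedded in paraffin. Sections of 5 µm were stained with hematoxylin and eosin.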

[9] = tested on: phosphorylated tau (ptau) pSer^202/Thr^205; test: AT8 immunohistochemistry of hippocampus; format: in vivo, mouse; details: 10 mg/kg i.v. weekly for 10 weeks; n = 6 per group
Outline: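 PS19 mice seeded stereotaxically with 1.5 µl recombinant K18+ tau fibril seeds (5 µg/µl). Dosing began 2 weeks later: tail-vein 10 mg/kg weekly for 10 weeks, with intranasal mannitol; vehicle was PBS. Brain sections were stained with AT8 (pSer202/Thr205) at 4°C overnight, then biotinylated anti-mouse secondary (1:1000, 1 h, 37°C). AT8-positive staining was quantified in hippocampal CA1 and CA3.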

| Molecule | clinical efficacy (tau aggregation) | counts and length of tau K18+ fibrils (TEM) (tau K18^+ fibrils [1]) | fragmentation of preformed tau K18+ fibrils, MNPs-DP and MNPs (ThT) (tau K18^+ fibrils [2]; 20 μM tau K18+ fibrils, MNPs-DP or MNPs 0.02 mg/ml, added at 10 hours, reference 50 μM 7-DP) | dose-dependent ThT fluorescence intensity of tau K18+ fibrils (tau K18^+ fibrils [2]; 7-DP 2.5-100 μM or MNPs-DP 0.005, 0.01, 0.02 mg/ml) | dose-dependent number/abundance of tau K18+ fibrils under TEM (tau K18^+ fibrils [3]) | binding of anti-amyloid OC antibody to tau K18+ fibrils (tau K18^+ fibrils [4]) | fragmentation of AD-extracted tau fibrils by MNPs-DP or MNPs (AD tau fibrils) | BBB penetration (C57BL/6J mice brain) | body weight of PS19 mice (Body weight of PS19 mice) | memory function in probe trial, overall (PS19 mice [5]; compared with PBS-treated PS19 mice) | latency time to find escape hole, learning period (PS19 mice [5]; n = 13, 6 days) | exploration of novel versus familiar object (PS19 mice [6]; 90-min interval) | discriminatory index (DI) (PS19 mice [6]; versus vehicle) | discriminatory ratio (DR) (PS19 mice [6]; versus vehicle) | serum AST levels (PS19 mice [7]) | histology of liver, spleen, heart, lung, kidney (PS19 mice [8]; H&E, n = 3, 100 day post-injection) | overall toxicity after 10 weeks (PS19 mice [8]; PS19 mice) | AT8-positive tau pathology in hippocampus CA1 and CA3 [9] |
| --- | --- | --- | --- | --- | --- | --- | --- | --- | --- | --- | --- | --- | --- | --- | --- | --- | --- | --- |
| CN(C)c1ccc2nc3ccc(=[N+](C)C)cc-3sc2c1 [methylene blue/LMTX, methylene blue] | have yet to show efficacy in treating disease |  |  |  |  |  |  |  |  |  |  |  |  |  |  |  |  |  |
| COc1cc(/C=C/C(=O)CC(=O)/C=C/c2ccc(O)c(OC)c2)ccc1O [curcumin] | have yet to show efficacy in treating disease |  |  |  |  |  |  |  |  |  |  |  |  |  |  |  |  |  |
| MNPs-D-TLKIVWC [MNPs-DP] |  | reduced the length of tau fibrils in a dose-dependent manner | fragmented preformed tau K18^+ fibrils as evidenced by the decrease of ThT signal | reduction of ThT fluorescence intensity | reduction of the abundance of tau K18^+ fibrils and a concurrent increase in the number of globular species | decrease of binding to anti-amyloid OC antibody | fragmented AD-extracted tau fibrils after a 48-hour incubation | can cross the BBB | consistent increase in body weights | comparable performance to WT mice and a significant improvement in memory function compared with PBS-treated PS19 mice | learned a new task quicker with a shorter latency time to find the escape hole compared to the vehicle- or naked MNP-treated PS19 mice | explored the novel object significantly longer than the familiar one | appeared to significantly improve the discriminatory index | appeared to significantly improve the discriminatory index (DI; Fig. 5G) and discriminatory ratio (DR) | comparable to the vehicle groups | no evidence of toxic changes or cell death in cellular structures | without apparent toxic side effects in other body systems | significantly limited tau pathology in both the CA1 and CA3 regions |
